Results as given in article PMC3240737 (Journal of medicinal chemistry, 2011).
Residues, ends and D or L forms follow the SMILES beside them.

Assays:
[Y20]Aβ42 = [Y20]Aβ42 (Homo sapiens, UniProt P05067, F691Y/Y681F); assay: Intrinsic Y fluorescence; type: binding; conditions: [Y20]Aβ42 5 μM, peptide 50 μM, pH 7.4, 22°C
[1] = system: mouse primary hippocampal neurons; conditions: cited from earlier work
[2] = system: alamethicin-induced toxicity in differentiated PC-12 cells; assay: Inhibition of alamethicin-induced toxicity, MTT assay; type: cell-based, rat; conditions: alamethicin 4 μM, increasing Aβ(39–42) concentrations, 24 h, n ≥ 15
Procedure, shortened: (§1)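 PC-12 cells differentiated with nerve growth factor (100 ng/mL, 48 h), then exposed for 24 h to the toxin with or without a range of test compound concentrations. Viability by MTT, scaled between medium and 1 μM staurosporine full kill (100% reduction). Controls were NaOH-matched vehicle and medium alone. Mean ± SEM of ≥3 independent experiments, 5 replicates per point.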

WT Aβ42 = WT Aβ42 (Homo sapiens, UniProt P05067); assay: Intrinsic Y fluorescence; type: binding; conditions: peptide 50 μM, pH 7.4, 22°C
Procedure, shortened: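 HFIP-treated peptide films were dissolved in 60 mM NaOH (10% of final volume) and diluted in 10 mM sodium phosphate, pH 7.4, to nominal Aβ42 5 μM ± test peptide 50 μM. Samples were spun at 5,000 g for 1 min, with concentrations verified by amino acid analysis. Ex 280 nm, em 290–400 nm, 22°C, ≥10 scans immediately. Buffer-subtracted, area integrated per micromole, normalized to Aβ42 alone; 4 experiments.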

[Y42]Aβ42 = [Y42]Aβ42 (Homo sapiens, UniProt P05067, A713Y/Y681F); assay: Intrinsic Y fluorescence; type: binding; conditions: [Y42]Aβ42 5 μM, peptide 50 μM, pH 7.4, 22°C
[3] = system: Aβ42-induced toxicity in differentiated PC-12 cells; assay: Inhibition of Aβ42-induced neurotoxicity, MTT assay; type: cell-based, rat; conditions: for Inhibition of Aβ42-induced neurotoxicity, single-dose screen: Aβ42 10 μM with 10-fold excess of derivative, 24 h, MTT, n ≥ 18
[4] = system: α-synuclein-induced toxicity in differentiated PC-12 cells; assay: Inhibition of α-synuclein-induced toxicity, MTT assay; type: cell-based, rat; conditions: α-synuclein 15 μM, increasing Aβ(39–42) concentrations, 24 h, n ≥ 15
Procedure, shortened: as §1

[Y30]Aβ42 = [Y30]Aβ42 (Homo sapiens, UniProt P05067, A701Y/Y681F); assay: Intrinsic Y fluorescence; type: binding; conditions: [Y30]Aβ42 5 μM, peptide 50 μM, pH 7.4, 22°C
[Y1]Aβ42 = [Y1]Aβ42 (Homo sapiens, UniProt P05067, D672Y/Y681F); assay: Intrinsic Y fluorescence; type: binding; conditions: [Y1]Aβ42 5 μM, peptide 50 μM

## CC[C@H](C)[C@H](NC(=O)[C@@H](NC(=O)[C@@H](N)C(C)C)C(C)C)C(=O)N[C@@H](C)C(=O)O [Aβ(39–42)]
[Y20]Aβ42
  Change of [Y20]Aβ42 fluorescence upon addition of peptide: did not change significantly
[1]
  Rescue from Aβ42-induced inhibition of miniature excitatory postsynaptic current frequency: significantly rescued
[2]
  Protection from alamethicin-induced toxicity: only weak protection
WT Aβ42; WT Aβ42 5 μM
  Change of WT Aβ42 fluorescence upon addition of peptide: did not change significantly
[Y42]Aβ42
  Change of [Y42]Aβ42 fluorescence upon addition of peptide: did not change significantly
[3]; Aβ42 10 μM, MTT and LDH
  Dose dependence of inhibition of Aβ42-induced toxicity: dose-dependent inhibition
[4]
  Protection from α-synuclein-induced toxicity: only weak protection
[Y30]Aβ42
  Change of [Y30]Aβ42 fluorescence upon addition of peptide: did not change significantly

## CC[C@H](C)[C@H](NC(=O)[C@@H](NC(=O)[C@@H](N)C(C)C)C(C)C)C(=O)N[C@@H](C)C(N)=O [VVIA-NH2] (H-VVIA-NH2)
[Y1]Aβ42
  Fold lower [Y1]Aβ42 fluorescence increase than with unmodified Aβ(39–42): 1.8 times
[3]
  Inhibition of Aβ42-induced neurotoxicity, single-dose screen: as active as Aβ(39–42)
[Y30]Aβ42; mean ± SEM of 4 experiments
  Decrease of [Y30]Aβ42 fluorescence upon addition of peptide: 24 ± 3%

## Ac-AIVV
[Y1]Aβ42; Fig. S3
  [Y1]Aβ42 fluorescence increase compared with Aβ(39–42): significantly lower
[3]
  Inhibition of Aβ42-induced neurotoxicity, single-dose screen: no inhibitory activity

## Ac-VVIA
WT Aβ42; Aβ42 5 μM, mean ± SEM of 4 experiments
  Decrease of Aβ42 fluorescence upon addition of peptide: 19 ± 3%
[3]
  Inhibition of Aβ42-induced neurotoxicity, single-dose screen: no inhibitory activity

## VVAA
[3]
  Inhibition of Aβ42-induced neurotoxicity, single-dose screen: lost inhibitory activity
